One series deals with Hsp90. As to the kind of experiment: Immunoblot of Hsp90 in U87-MG cells. The series is classed as cell-based, human. Particulars: 1 30 nM, 2 1 μM, 24 h. The essentials:
(§1)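 U87-MG cells in MEM with 10% FBS are exposed 24 h to test compound (30 nM or 1 μM) or 0.1% DMSO. Protein-matched lysates (BCA) are run on SDS-PAGE, transferred to PVDF and detected with HRP secondary. Signals are normalized to α-tubulin and expressed relative to control. Three independent experiments; one-way ANOVA then t-test.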
In general terms: Immunoblotting shows a protein as a band on a membrane.

The next series has as its system SF-268 GBM cells. As to the kind of experiment: Cell viability. The series is classed as cell-based, human. Particulars: read-out: EC50, SF-268 cells; 72 h. The essentials:
(§2)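 Cells are grown at 37 °C in 5% CO2. U87-MG and U251 are in MEM with 10% FBS, SF-268 in DMEM with 10% FBS, and SF-295 in RPMI 1640 with 10% FBS. HUVECs are pooled donors. Exposure is to the test compound (0.1 nM–1 μM) or 0.1% DMSO for 72 h. Viability is read by ATP luminescence as % of vehicle, n = 3 wells. […] comes from a logistic nonlinear fit over three independent comparisons.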

For series [1], the system named is patient-derived GSCs (M120, MGG6, M76, GBM8, and 157). The series is classed as cell-based, human. Conditions: read-out: EC50, viability of 5/6 GSC lines; 72 h.
A further series concerns Hsp70. As to the kind of experiment: Immunoblot of Hsp70 in U87-MG cells. Particulars: 1 30 nM, 2 1 μM, 24 h. The series is classed as cell-based, human. The essentials:
as §1

Another series concerns Gluc-U87 cells. As to the kind of experiment: Viability of adherent GLuc-U87 cells. The series is classed as cell-based, human. Conditions: 0.3–300 nM.
In the next series the test system is BiP. As to the kind of experiment: Immunoblot of BiP expression. The series is classed as cell-based, human.
Series [2] deals with HEK293FRT cells expressing WT or mutant (R66I) Sec61α. As to the kind of experiment: Viability of WT versus Sec61α R66I mutant HEK293 cells. The series is classed as cell-based, human. Conditions: 72 h or 3 + 3 day exposure. The essentials:
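HEK293FRT cells carrying Sec61α R66I, with wild-type comparators, are grown in DMEM with 10% FBS, 6 mM L-glutamine and 1 mM pyruvate. They are exposed to increasing test compound concentrations or 0.1% DMSO for 72 h, or 3 + 3 days to avoid nutrient deprivation. ATP viability is read as % of vehicle, n = 3 wells. Logistic nonlinear fit; ≥3 independent experiments.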

The next series has as its system GSC line 83. As to the kind of experiment: GSC neurosphere viability, 72 h, line 83. The series is classed as cell-based, human. Particulars: read-out: EC50, GSC type 83.
The next series deals with U87-MG GBM cells. As to the kind of experiment: Cell viability. The series is classed as cell-based, human. Particulars: read-out: EC50, U87-MG cells; 72 h. In short, it runs like this:
as §2

The test system of another series is GSC 157 neurospheres. As to the kind of experiment: Neurosphere morphology of GSC 157 by light microscopy. Conditions: 100 nM, 24 h, relative to control-treated cells. The series is classed as cell-based, human. In short, it runs like this: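 Patient-derived GSC 157 cells are dissociated from tumour and expanded as neurospheres in medium with heparin 2 μg/mL, EGF 20 ng/mL and bFGF 10 ng/mL. Neurospheres receive test compound at 100 nM for 24 h. Morphology and neurosphere size are compared with control-treated cells.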

For a further series, the system named is U251 GBM cells. As to the kind of experiment: Cell viability. The series is classed as cell-based, human. Particulars: read-out: EC50, U251 cells; 72 h. The essentials:
as §2

The subject of another series is subcutaneous xenografts. Conditions: unmodified natural product; cited from earlier work.
In series [3] the test system is WT and mutant (R66I) Sec61α HCT116 colon cancer cells. As to the kind of experiment: Viability of WT versus Sec61α R66I mutant HCT116 cells. The series is classed as cell-based, human. Particulars: 72 h and 6 days (3 + 3 day exposure).
The test system of series [4] is UPR markers (BiP, CHOP, sXBP1, GADD34, IRE1) mRNA. As to the kind of experiment: qPCR of ER stress. The series is classed as cell-based, human. Particulars: 80 nM plus thapsigargin 300 nM, 24 h. The essentials:
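GSC neurospheres (MGG6, 83, M76, GBM8) are treated 24 h with test compound 80 nM, thapsigargin 300 nM, both together, or 0.1% DMSO. BiP, CHOP, sXBP1, GADD34 and IRE1 mRNA are measured by qPCR normalized to GAPDH and expressed as fold-change versus vehicle.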
For orientation: Real-time PCR tracks product formation cycle by cycle.

Bridge positions count the residues as written; N and C are the ends. Square brackets hold non-standard residues; d marks the D form. Peptide text beside a SMILES is read from it. * marks the point of attachment. NMe2Val = CC(C)[C@@H](C(=O)*)N(C)C; NMeI = CC[C@H](C)[C@H](NC)C(=O)O; NMeT = CN[C@H](C(=O)O)[C@@H](C)O; NMeL = CN[C@@H](CC(C)C)C(=O)O; dHiv = CC(C)[C@@H](O)C(=O)O; NMeS = CN[C@@H](CO)C(=O)O; dNMeA = CN[C@H](C)C(=O)O

Regarding `CC[C@H](C)[C@H]1C(=O)N[C@@H](C)C(=O)N(C)[C@@H](CC(C)C)C(=O)N[C@@H](Cc2ccc(OC)cc2)C(=O)N(C)[C@H](C)C(=O)O[C@H](C)[C@H](N(C)C(=O)[C@H](CC(C)C)N(C)C(=O)[C@H](COC)N(C)C(=O)[C@H](OC(=O)[C@H](C(C)C)N(C)C)C(C)C)C(=O)N(C)[C@@H](COC)C(=O)N1C` [compound 1, Coibamide A] (NMe2Val-[dHiv][NMeS](Me)[NMeL][NMeT][NMeS](Me)[NMeI]A[NMeL]Y(Me)[dNMeA]; ester 4-C), the Hsp90 expression entry in the series on Hsp90 was “upregulation”. Further, the EC50 with SF-268 GBM cells was more than 700 nM; in series [1], less than 4 nM; in the series on GSC line 83, approximately 100 nM; in the series on U87-MG GBM cells it was 18 nM; with U251 GBM cells, more than 700 nM. Moreover, the Hsp70 expression entry in the series with Hsp70 is listed as “upregulation”. In the series with Gluc-U87 cells, the “Cell viability at 18 h” value is listed as “no change in cell viability”. In addition, in the series with BiP (1 250 nM and 500 nM, 2 3 µM, 72 h), the “BiP expression, GSC line 83” value is “decrease”. Besides, in the series with BiP (immunoblot, 24 h), the “BiP protein expression, GSC MGG6 neurospheres and adherent U87-MG cells” value was “downregulation”. Further, the “Response of mutant Sec61(R66I) HEK293 cells relative to WT” value in [2] is recorded as “resistant”. For the same molecule, in the series with GSC 157 neurospheres, the “Change in neurosphere morphology” value is “reduction in neurosphere size”. For the same molecule, in the series with subcutaneous xenografts, the “Safety after repeat dosing in mice bearing subcutaneous xenografts” value is “adverse safety profile”. In series [3], the “Effect of Sec61α R66I mutation on cytotoxic response relative to WT HCT116 cells” value is “mild resistance”. In addition, in series [4], the “Effect on thapsigargin-induced upregulation of all UPR markers, GSC line MGG6” value is “almost completely abrogated”.

These data come from article PMC11184607 (ACS Pharmacology & Translational Science, 2024).
